# High-throughput results as filed in PubChem BioAssay.
# CYP2C9 inh: blockers of cytochrome P450 2C9 activity – biochemical, luminescence, ADME assay, primary screen | actives 20% (n = 96,000) | P11712 | CYP2C9 Supersomes, luciferin-H conversion | inhibition, % at 5 µM;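 active = blocking of liver enzyme CYP2C9 beyond about 50% at 5 µM, limit read from the data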
# HIV Rev-RRE inh: HIV-1 Rev-RRE binding inhibitors, primary screen, biochemical, FRET, protein-RNA interaction; actives 0.79% (n = 97,000); Rev peptide-RRE RNA binding; AID 704, 2007; inhibition, % at 8 µM;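 active = inhibition above the screen-wide mean plus 3 SD, cut at about 35% in these data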;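 note: 0% = median DMSO wells and 100% = median Neomycin B control wells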
#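 Material: labelled RRE RNA duplex and labelled Rev peptide / Buffer or medium: HEPES pH 7.5 salt buffer with EDTA / Compound dosing: single point, 8 µM final nominal compound concentration / Benchmarks: DMSO low control, neomycin B high control / Timing: 5 min preincubation and 15 min binding, 25 °C / Technique: FRET fluorescence readout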
# CYP2C19 inh: blockers of cytochrome P450 2C19 activity – biochemical, luminescence, ADME assay, primary screen. CYP2C19 Supersomes, luciferin-H EGE luminescence, 30 min. inhibition, % at 5 µM. actives 21% (n = 96,000);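 active = CYP2C19 inhibition above a set limit at 5 µM in the primary screen, cut at about 50% in these data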;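 note: plate controls were negative control wells for no effect and 2.5 mM tranylcypromine positive control for full effect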
# CYP2C9 activ: human CYP2C9 activators, primary screen, biochemical, luminescence; Cytochrome P450 2C9 (Homo sapiens), P11712; recombinant CYP2C9, luciferin-H conversion; active compounds read high; factor 1 = untreated enzyme, 0 = blocked; activation factor at 5 µM; actives 1.4% (n = 96,000); AID 1024, 2008;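 active = activation factor of 2 or more for CYP2C9 at a 5 µM dose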;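 note: 0 = sulfaphenazole-blocked wells and 1 = vehicle-only wells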
# Cav3 T inh: Cav3.2 calcium influx blockers – cell-based, Fluo-4 calcium fluorescence, FDSS, MLSMR library, primary screen. Voltage-dependent T-type calcium channel subunit alpha-1H (Homo sapiens), O95180. actives 4% (n = 100,000). B-score at 10 µM. Cav3.2-expressing cells; active compounds read low;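 active = single-dose well whose peak fluorescence ratio is a statistical outlier from its plate by either plate-standardised score or position-corrected B-score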
# Target sequence (O95180 whole entry, looked up): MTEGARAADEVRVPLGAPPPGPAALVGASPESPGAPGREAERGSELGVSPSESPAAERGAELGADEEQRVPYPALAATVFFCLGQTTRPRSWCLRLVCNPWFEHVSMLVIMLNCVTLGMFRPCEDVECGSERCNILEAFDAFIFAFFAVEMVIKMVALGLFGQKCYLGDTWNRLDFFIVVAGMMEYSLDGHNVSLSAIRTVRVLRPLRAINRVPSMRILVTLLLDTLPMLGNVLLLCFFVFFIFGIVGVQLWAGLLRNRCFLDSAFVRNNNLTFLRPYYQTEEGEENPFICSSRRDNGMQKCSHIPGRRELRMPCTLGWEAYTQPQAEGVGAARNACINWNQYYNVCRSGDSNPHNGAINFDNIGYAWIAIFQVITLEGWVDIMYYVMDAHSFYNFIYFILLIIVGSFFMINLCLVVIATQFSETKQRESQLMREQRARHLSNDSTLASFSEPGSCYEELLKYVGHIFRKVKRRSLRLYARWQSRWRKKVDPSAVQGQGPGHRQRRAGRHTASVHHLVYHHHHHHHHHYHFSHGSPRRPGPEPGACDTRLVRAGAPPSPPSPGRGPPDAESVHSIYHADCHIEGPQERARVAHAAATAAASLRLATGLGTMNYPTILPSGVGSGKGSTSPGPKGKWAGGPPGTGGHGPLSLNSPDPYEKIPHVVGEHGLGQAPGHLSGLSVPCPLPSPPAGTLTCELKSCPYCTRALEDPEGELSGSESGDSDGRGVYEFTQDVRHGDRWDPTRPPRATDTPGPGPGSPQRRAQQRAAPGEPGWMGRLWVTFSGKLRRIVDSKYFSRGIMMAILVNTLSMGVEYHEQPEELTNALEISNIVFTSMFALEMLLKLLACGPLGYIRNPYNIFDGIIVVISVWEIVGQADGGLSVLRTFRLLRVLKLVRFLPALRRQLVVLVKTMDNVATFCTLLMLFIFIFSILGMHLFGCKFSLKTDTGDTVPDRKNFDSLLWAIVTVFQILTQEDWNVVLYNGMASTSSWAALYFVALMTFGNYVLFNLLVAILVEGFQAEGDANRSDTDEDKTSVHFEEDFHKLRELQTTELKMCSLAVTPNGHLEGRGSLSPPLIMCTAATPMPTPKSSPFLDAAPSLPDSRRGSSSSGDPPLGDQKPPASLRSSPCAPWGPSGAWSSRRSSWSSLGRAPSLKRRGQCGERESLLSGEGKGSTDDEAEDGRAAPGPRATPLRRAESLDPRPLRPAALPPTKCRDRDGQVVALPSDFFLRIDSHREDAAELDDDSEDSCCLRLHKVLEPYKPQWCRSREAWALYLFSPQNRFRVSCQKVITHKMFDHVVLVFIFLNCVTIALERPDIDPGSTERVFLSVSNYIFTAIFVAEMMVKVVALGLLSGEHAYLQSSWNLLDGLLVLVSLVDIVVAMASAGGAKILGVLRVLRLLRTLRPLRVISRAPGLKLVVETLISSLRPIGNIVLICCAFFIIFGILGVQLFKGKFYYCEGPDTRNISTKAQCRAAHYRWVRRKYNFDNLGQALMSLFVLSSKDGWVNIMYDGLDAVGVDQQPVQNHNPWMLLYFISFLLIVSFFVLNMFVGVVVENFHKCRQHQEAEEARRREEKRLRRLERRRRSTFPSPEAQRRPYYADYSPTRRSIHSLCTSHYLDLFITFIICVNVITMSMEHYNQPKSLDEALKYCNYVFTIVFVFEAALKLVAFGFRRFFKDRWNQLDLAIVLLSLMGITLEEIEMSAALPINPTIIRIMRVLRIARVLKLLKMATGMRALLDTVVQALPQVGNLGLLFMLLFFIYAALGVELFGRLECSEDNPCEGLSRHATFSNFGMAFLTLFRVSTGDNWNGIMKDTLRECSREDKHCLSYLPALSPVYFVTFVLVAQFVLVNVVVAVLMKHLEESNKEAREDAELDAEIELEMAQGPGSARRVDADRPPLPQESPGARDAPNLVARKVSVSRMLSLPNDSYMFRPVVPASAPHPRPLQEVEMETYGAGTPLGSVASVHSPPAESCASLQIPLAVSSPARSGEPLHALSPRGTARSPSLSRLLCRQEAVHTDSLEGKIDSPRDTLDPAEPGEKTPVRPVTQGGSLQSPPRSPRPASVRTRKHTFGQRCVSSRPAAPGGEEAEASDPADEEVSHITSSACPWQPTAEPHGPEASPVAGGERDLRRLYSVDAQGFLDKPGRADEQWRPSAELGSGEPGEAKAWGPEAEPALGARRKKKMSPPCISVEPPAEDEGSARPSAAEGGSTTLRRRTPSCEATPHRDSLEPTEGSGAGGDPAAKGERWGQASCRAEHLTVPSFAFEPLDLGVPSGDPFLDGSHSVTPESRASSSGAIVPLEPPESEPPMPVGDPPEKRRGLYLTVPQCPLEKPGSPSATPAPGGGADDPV
# CYP2C19 activ: human CYP2C19 activators, primary screen, biochemical, luminescence; recombinant CYP2C19, luciferin-H EGE luminescence; active compounds read high; 0 = fully inhibited enzyme, 1 = untreated enzyme; activation factor at 5 µM; AID 1025, 2008; 96,000 tested, under 10 active;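 active = activation factor of at least 2 at 5 µM in the primary screen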;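 note: 0 = wells with 2.5 mM tranylcypromine and 1 = vehicle-only wells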
# * marks the source's active call; other numbers are inactive results; . = no result shown; [ ] = remark or other dose. Shown are actives, neighbours in structure and some others; about 27% of the full set was active somewhere.
SMILES,CYP2C9 inh,HIV Rev-RRE inh,CYP2C19 inh,CYP2C9 activ,Cav3 T inh,CYP2C19 activ
CC(=O)Nn1c(COc2ccccc2C)nc2ccccc2c1=O,77.0*,6.3,75.7*,0.2,0.814,0.2
CCC(Sc1nc2sc(C(=O)OC)c(C)c2c(=O)n1N)C(=O)NCC1CCCO1 (stereo unspecified),93.3*,4.6,93.9*,0.1,-0.102,0.1
Cc1cc(C)n(-c2cccc(Cl)c2)c(=O)c1C#N,13.1,3.8,16.3,0.9,-0.437,0.8
CCCc1cc(=O)oc2cc3oc(C)c(C)c3cc12,35.6,4.3,72.1*,0.6,.,0.3
C=CCn1c(SCCOc2ccc(OC)cc2)nnc1C(C)NC(=O)Cc1ccc(OC)cc1 (stereo unspecified),67.8*,1.1,76.7*,0.3,-1.05,0.2
CCS(=O)(=O)Nc1ccc(C(=O)OC)cc1,69.0*,6.2,63.6*,0.3,0.0451,0.4
COc1ccc(Nc2nnc(SCC(=O)Nc3cc(C)on3)s2)cc1,6.7,12.4,-8.5,0.9,0.289,1.1
CCOC(=O)C(C)Sc1nnc(-c2ccccc2O)n1Cc1ccccc1 (stereo unspecified),30.9,4.4,30.8,0.7,-1.49,0.7
COC(=O)[C@@H]1C[C@@]2(O)[C@@H](O)[C@@H](O)[C@@H](O)C[C@H]2N1Cc1cc(OC)cc(OC)c1,.,.,.,.,-0.0394,.
CCCCP(=O)(CCCC)c1ccccc1C(=O)O,-10.8,.,-20.1,1.1,.,1.2
COc1ccccc1C(=O)NC(C)C(c1cccs1)N1CCN(C)CC1 (stereo unspecified),.,-3.6,.,.,-0.198,.
Cc1cc(N2CCOCC2)nc(SCC(=O)c2ccc(Cl)cc2)n1,23.1,11.9,79.9*,0.8,-0.801,0.2
C=C1C(=O)O[C@@H]2[C@H]1[C@@H](OC(=O)/C(C)=C/C)C/C(C)=C\C(=O)/C=C(\C)[C@@H]2O,.,.,.,.,-1.07,.
CC1=C(C(=O)NCCN2CCOCC2)C2(CCC(C)CC2)OC1=O (stereo unspecified),10.3,.,26.0,0.9,-0.441,0.7
CCOc1cc(C2CC(=O)Nc3cc(C)c(C)cc32)ccc1O (stereo unspecified),83.8*,0.4,86.9*,0.2,.,0.1
CC1CC(C)CN(CCC(=O)Nc2cccc(Cl)c2)C1 (stereo unspecified),17.5,-1.9,69.2*,0.8,0.948,0.3
O=C(COc1ccc2ccccc2c1Br)N1CCOCC1,.,6.5,.,.,0.745,.
Cc1nn(-c2ccccc2)c(C)c1/C=N/NC(=O)c1cc(C(C)(C)C)[nH]n1,57.6*,7.1,26.6,0.4,-0.224,0.7
Cc1oc(-c2ccccc2Cl)cc1-c1nn2c(-c3ccco3)nnc2s1,1.2,.,4.1,1,.,1
Cc1c(CCO)c(=O)n(-c2ccccc2)n1S(=O)(=O)c1c(Cl)cc(Cl)cc1Cl,36.5,9.8,57.3*,0.6,-5.48*,0.4
Cc1ccc(N(CC(=O)N2CCc3ccccc32)S(=O)(=O)c2cccs2)cc1,9.3,16.6,4.9,0.9,-2.12,1
CN(C)c1ccc(NC(=O)c2ccc(COc3cccc(Cl)c3)o2)cc1,70.7*,-0.3,31.3,0.3,-2.85,0.7
COc1ccc(NC(=O)COC(=O)c2ccc(N3CCCC3=O)cc2)cc1OC,0.2,7.2,20.1,1,-11.7*,0.8
CCN1c2ccccc2-c2nc3ccccc3n2C1c1ccco1 (stereo unspecified),58.6*,5.7,28.1,0.4,.,0.7
O=C(CCC(=O)NC1CCCCCC1)Nc1nnc(C(F)(F)F)s1,66.0*,7.6,-1.2,0.3,0.0796,1
SMILES,CYP2C9 inh,HIV Rev-RRE inh,CYP2C19 inh,CYP2C9 activ,Cav3 T inh,CYP2C19 activ
C=CCn1c(=O)/c(=C2/SC(C)=C(C)N2CC)s/c1=C1/C(=O)N(C)C(=S)N1c1ccccc1,.,9.4,.,.,.,.
CCOCCCN(C(=O)CNC(=O)c1ccco1)C(C(=O)NC1CCCC1)c1ccccc1C (stereo unspecified),-9.3,.,-13.4,1.1,0.248,1.1
CCOc1ccc(N2C(=O)CC(N)C2=O)cc1 (stereo unspecified),.,5.4,.,.,0.909,.
Nn1c(COc2ccccc2)nc2ccccc2c1=O,23.3,4.5,51.8*,0.8,0.561,0.5
COc1ccc(S(=O)(=O)N2CCN(C(=O)NCc3ccccc3)CC2)cc1,-5.9,7.1,-3.0,1.1,0.218,1
COc1ccc(C(C)C)cc1S(=O)(=O)N1CCN(C)CC1,-16.3,6.7,36.6,1.2,0.076,0.6
Cc1cc2nc(SCCN3CCCC3)[nH]c2cc1C,-2.5,.,8.4,1,1.82,0.9
Cc1c2cc(O)c(=O)cc-2oc2cc(O)c(O)cc12,81.6*,139.8*[fluorescence artefact?],25.2,0.2,-3.9*,0.7
O=C1OC(C(=O)Nc2nccs2)Cc2ccccc21 (stereo unspecified),40.0,7.8,43.7,0.6,0.421,0.6
CC1(C)OC(=O)C(=NNc2ccc(Cl)cc2)C(=O)O1,18.2,3.4,6.8,0.8,-0.435,0.9
Cc1ccc(C(C)C)c(OCCNS(C)(=O)=O)c1,4.0,8.7,7.3,1,0.249,0.9
CCOC(=O)Cc1cc(=O)[nH]c(Nc2nc3ccccc3o2)n1,18.3,12.0,-2.4,0.8,-1.28,1
COc1ccc(S(=O)(=O)N(C)CC(=O)Nc2ccccc2SC)cc1,-6.6,5.5,98.0*,1.1,0.532,0
Cc1[nH]nc2c1C(Cc1ccccc1)C(C#N)=C(N)O2 (stereo unspecified),33.0,3.4,65.5*,0.7,0.902,0.3
COc1ccc(C(C)=O)cc1CSc1nc2ccccc2o1,56.3*,9.0,41.4,0.4,-2.09,0.6
CN(C)S(=O)(=O)Nc1ccc(Oc2ccccc2)cc1,85.2*,8.2,94.9*,0.1,-1.9,0.1
Cc1ccc(OCC(=O)NC2=NCCS2)cc1,5.6,1.3,24.3,0.9,-0.964,0.8
COc1cccc(OC)c1C(=O)Nc1cc(C)on1,-10.6,6.0,5.1,1.1,.,0.9
COc1cccc(C(=O)/C=C/Nc2cccc(O)c2)c1,28.1,23.0,91.3*,0.7,-2.13,0.1
CC1Cc2nc(SCC(N)=O)n(C)c(=O)c2S1 (stereo unspecified),13.8,.,-3.6,0.9,-0.483,1
